{"source": "ChEMBL document CHEMBL3259611", "about": "“Suppression of inflammatory responses by handelin, a guaianolide dimer from Chrysanthemum boreale, via downregulation of NF-κB signaling and pro-inflammatory cytokine production” (J Nat Prod, 2014)", "key": {"[1]": {"target": "T1, Nuclear factor NF-kappa-B p105 subunit (Mus musculus) (UniProt P25799)", "T1 sequence (whole entry)": "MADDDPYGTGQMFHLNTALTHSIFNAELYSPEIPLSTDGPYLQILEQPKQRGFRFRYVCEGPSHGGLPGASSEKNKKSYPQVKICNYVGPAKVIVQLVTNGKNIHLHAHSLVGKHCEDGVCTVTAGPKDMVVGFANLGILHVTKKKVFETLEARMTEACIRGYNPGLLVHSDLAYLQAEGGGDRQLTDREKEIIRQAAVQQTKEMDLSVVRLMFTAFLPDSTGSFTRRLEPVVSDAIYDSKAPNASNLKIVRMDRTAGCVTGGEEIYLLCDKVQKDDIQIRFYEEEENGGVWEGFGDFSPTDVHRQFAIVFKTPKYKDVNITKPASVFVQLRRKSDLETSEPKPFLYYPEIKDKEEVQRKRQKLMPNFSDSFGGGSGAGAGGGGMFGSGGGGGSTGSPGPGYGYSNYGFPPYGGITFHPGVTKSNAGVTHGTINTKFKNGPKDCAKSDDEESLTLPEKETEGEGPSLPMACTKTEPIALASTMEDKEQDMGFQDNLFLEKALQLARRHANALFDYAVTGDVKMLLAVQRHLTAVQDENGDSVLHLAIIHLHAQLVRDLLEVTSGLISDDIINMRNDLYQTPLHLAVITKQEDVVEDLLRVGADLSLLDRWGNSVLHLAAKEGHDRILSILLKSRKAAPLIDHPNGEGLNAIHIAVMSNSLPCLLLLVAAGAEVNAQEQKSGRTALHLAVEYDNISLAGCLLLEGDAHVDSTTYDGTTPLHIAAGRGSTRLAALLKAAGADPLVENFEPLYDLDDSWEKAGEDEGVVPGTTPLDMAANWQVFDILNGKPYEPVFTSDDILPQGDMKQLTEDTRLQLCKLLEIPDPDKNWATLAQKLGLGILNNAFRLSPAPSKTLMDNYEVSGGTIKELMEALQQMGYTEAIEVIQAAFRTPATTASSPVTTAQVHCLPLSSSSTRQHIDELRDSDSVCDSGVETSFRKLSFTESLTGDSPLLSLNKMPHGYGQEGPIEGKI", "test": "Inhibition of LPS-induced NFkappaB P50 protein nuclear translocation in mouse RAW264.7 cells at 40 uM after 30 mins by Western blotting analysis relative to control", "assay_type": "cell-based", "outline": "(§1)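 Macrophages were exposed to compound for 30 min before LPS stimulation, with proteins extracted 30 min later. Nuclear extracts were prepared in Tris/KCl/NP-40 lysis buffer, then 420 mM NaCl buffer, and the cytosolic fraction was kept for IκB-α. Western blot on PVDF with ECL detection. Tests in triplicate; representative of three separate experiments.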"}, "[2]": {"tested_on": "RAW264.7", "test": "Antiinflammatory activity in mouse RAW264.7 cells assessed as inhibition LPS-induced TNF-alpha protein expression at 10 uM after 4 hrs by Western blotting analysis relative to control", "assay_type": "functional"}, "[3]": {"target": "Transcription factor p65 (Mus musculus) (UniProt Q04207)", "sequence (Q04207 whole entry)": "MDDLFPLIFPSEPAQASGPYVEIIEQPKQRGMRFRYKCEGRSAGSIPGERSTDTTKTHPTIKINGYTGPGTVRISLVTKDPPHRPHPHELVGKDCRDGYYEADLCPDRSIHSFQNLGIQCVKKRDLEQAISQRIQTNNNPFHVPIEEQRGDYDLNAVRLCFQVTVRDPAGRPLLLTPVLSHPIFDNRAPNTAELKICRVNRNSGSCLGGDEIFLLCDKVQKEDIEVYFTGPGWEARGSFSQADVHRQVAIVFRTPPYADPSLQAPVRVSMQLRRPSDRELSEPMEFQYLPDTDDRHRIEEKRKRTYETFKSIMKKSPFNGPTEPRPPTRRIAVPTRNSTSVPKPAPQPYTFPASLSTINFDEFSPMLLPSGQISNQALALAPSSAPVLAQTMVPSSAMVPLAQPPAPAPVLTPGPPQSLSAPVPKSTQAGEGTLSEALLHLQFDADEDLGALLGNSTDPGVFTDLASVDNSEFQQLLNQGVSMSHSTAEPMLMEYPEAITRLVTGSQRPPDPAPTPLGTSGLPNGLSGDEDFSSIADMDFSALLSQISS", "test": "Inhibition of LPS-induced NFkappaB P65 protein nuclear translocation in mouse RAW264.7 cells at 10 uM after 30 mins by Western blotting analysis relative to control", "assay_type": "cell-based", "outline": "as §1"}, "[4]": {"tested_on": "RAW264.7", "test": "Inhibition of LPS-induced NF-kappaB transcriptional activity in mouse RAW264.7 cells treated 2 hrs prior to LPS challenge measured after 16 hrs by SEAP reporter gene assay relative to control", "assay_type": "cell-based", "outline": "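NF-κB SEAP reporter assay in RAW 264.7 cells: 2 h compound pretreatment, then LPS for 16 h. Supernatants heated 65 °C for 5 min, then reacted with 2 M diethanolamine, 1 mM MgCl2 and 500 μM MUP for 1 h at 37 °C in the dark. Fluorescence read at ex 360/em 449 nm and normalized to protein. Expressed relative to vehicle control without LPS; triplicates.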"}, "[5]": {"target": "T1, Nuclear factor NF-kappa-B p105 subunit (Mus musculus)", "test": "Inhibition of LPS-induced NFkappaB P50 protein nuclear translocation in mouse RAW264.7 cells at 10 uM after 30 mins by Western blotting analysis relative to control", "assay_type": "cell-based", "outline": "as §1"}, "[6]": {"tested_on": "Mus musculus", "test": "Antiinflammatory activity in ICR mouse ear edema model assessed as inhibition of TPA-induced COX2 protein expression in ear tissue at 10 to 20 mg/kg, po administered 30 mins prior to TPA challenge measured after 4 hrs by Western blotting analysis relative to vehicle-treated control", "assay_type": "functional, organism-based", "outline": "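ICR mice (male, 18−20 g, 5 weeks old) dosed orally 30 min before TPA (1.0 μg in 20 μL acetone) was applied to inner and outer surfaces of the right ear. Killed by cervical dislocation after 4 h. Edema taken as the weight of a 5 mm punch biopsy of the right ear over the left. Ear homogenates were Western blotted for iNOS, COX-2 and IL-1β.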"}, "[7]": {"target": "Transcription factor p65 (Mus musculus) (UniProt Q04207)", "test": "Inhibition of LPS-induced NFkappaB P65 protein nuclear translocation in mouse RAW264.7 cells at 20 uM after 30 mins by Western blotting analysis relative to control", "assay_type": "cell-based", "outline": "as §1"}, "[8]": {"target": "T1, Nuclear factor NF-kappa-B p105 subunit (Mus musculus)", "test": "Inhibition of LPS-induced NF-kappaB p50 binding to DNA in mouse RAW264.7 cells at 10 to 40 uM after 1.5 hrs by spectrophotometry", "assay_type": "cell-based"}, "[9]": {"test": "Cytotoxicity against mouse RAW264.7 cells assessed as cell viability at 40 uM after 4 hrs by MTT assay relative to control", "assay_type": "cell-based", "details": "read-out: Activity", "outline": "(§2)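 RAW 264.7 cells plated at 3 × 10^5 cells/mL in phenol red-free 10% FBS–DMEM, incubated 24 h, then treated with compound plus 1 μg/mL LPS for 20 h. After the Griess step, MTT was added (final 500 μg/mL) for 4 h at 37 °C. Formazan dissolved in DMSO, A570 read; survival taken relative to control; triplicate.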"}, "[10]": {"tested_on": "RAW264.7", "test": "Antiinflammatory activity in mouse RAW264.7 cells assessed as inhibition of LPS-induced COX2 protein expression at 40 uM after 16 hrs by Western blotting analysis relative to control", "assay_type": "functional", "outline": "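RAW 264.7 cells given LPS (1 μg/mL) with or without compound for 16 h. Cell lysates were Western blotted for iNOS and COX-2 (6−15% SDS-PAGE, PVDF, ECL detection). Performed in triplicate.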"}, "[11]": {"tested_on": "RAW264.7", "test": "Antiinflammatory activity in mouse RAW264.7 cells assessed as inhibition of LPS-induced PGE2 production administered 1 hr prior to LPS challenge measured after 20 hrs by EIA relative to control", "assay_type": "functional, cell-based", "outline": "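RAW 264.7 cells plated at 3 × 10^5 cells/mL, pretreated with compound for 1 h, then stimulated with 1 μg/mL LPS for 20 h. PGE2 in the supernatant was measured by immunoassay kit. Mean ± SD of triplicates.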"}, "[12]": {"tested_on": "RAW264.7", "test": "Antiinflammatory activity in mouse RAW264.7 cells assessed as inhibition LPS-induced TNF-alpha protein expression at 20 uM after 4 hrs by Western blotting analysis relative to control", "assay_type": "functional"}, "[13]": {"test": "Cytotoxicity against mouse RAW264.7 cells assessed as cell survival at 20 uM after 4 hrs by MTT assay relative to control", "assay_type": "cell-based", "details": "read-out: Survival", "outline": "as §2"}, "[14]": {"tested_on": "RAW264.7", "test": "Antiinflammatory activity in mouse RAW264.7 cells assessed as inhibition of LPS-induced COX2 protein expression after 16 hrs by Western blotting analysis"}}, "note": "Calls of active or inactive are those of the source. No cut-off for these calls is given here."}
{"compound": "C=C1C(=O)O[C@@H]2[C@@H]3[C@@]4(C=C[C@@]3(C)[C@]3(C4)C(=O)O[C@@H]4[C@H]5C(C)=CC[C@H]5[C@](C)(O)C[C@H](OC(C)=O)[C@H]43)[C@](C)(O)CC[C@@H]12", "values": [{"measurement": "fold change (FC)", "setting": "[1]", "value": 0.16}, {"measurement": "fold change (FC)", "setting": "[2]", "value": 0.9}, {"measurement": "inhibition", "setting": "[3]", "value": "Active"}, {"measurement": "inhibition", "setting": "[4]", "value": "Active"}, {"measurement": "inhibition", "setting": "[5]", "value": "Active"}, {"measurement": "inhibition", "setting": "[6]", "value": "Active"}, {"measurement": "fold change (FC)", "setting": "[7]", "value": 0.63}, {"measurement": "inhibition", "setting": "[8]", "value": "Active"}, {"measurement": "viability at 4 h, 40 µM", "setting": "[9]", "value": 83, "unit": "%"}, {"measurement": "fold change (FC)", "setting": "[10]", "value": 0.15}, {"measurement": "IC50", "setting": "[11]", "value": 14.3, "unit": "µM"}, {"measurement": "inhibition", "setting": "[11]", "value": "Dose-dependent effect"}, {"measurement": "fold change (FC)", "setting": "[12]", "value": 0.76}, {"measurement": "viability at 4 h, 20 µM", "setting": "[13]", "value": "> 80", "unit": "%"}, {"measurement": "inhibition", "setting": "[14]", "value": "Dose-dependent effect"}]}
